The compounds below were run on Rattus norvegicus (assay: Inhibition of total cholesterol in normolipidemic rats after 2 hr of 50 mg/kg oral dosing).
Assay type: functional
How it was run: (§1)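 Overnight-fasted normolipidemic rats received a single oral dose in cornstarch vehicle. Blood was drawn at 2, 6 and 24 h post-dose and assayed for triglycerides and total cholesterol, with free access to food after the 6 h sample. Value is mean percent inhibition versus a separate vehicle-treated group, unpaired t test p < 0.05, NS = no significant change, N = 6.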

| Compound | Reduction |
| --- | --- |
| Cc1cccc(C(=O)Nc2ccc3c(c2)C[C@@H](NS(C)(=O)=O)C3)c1-c1ccc(C(F)(F)F)cc1 | 12% |
| Cc1cccc(C(=O)Nc2ccc3c(c2)CCC(NS(C)(=O)=O)CC3)c1-c1ccc(C(F)(F)F)cc1 (stereo not given) | 29% |
| COC(=O)NC1CCc2ccc(NC(=O)c3cccc(C)c3-c3ccc(C(F)(F)F)cc3)cc2CC1 (stereo not given) | 20% |
| Cc1cccc(C(=O)Nc2ccc3c(c2)C[C@H](NS(C)(=O)=O)C3)c1-c1ccc(C(F)(F)F)cc1 | 27% |
| COC(=O)N[C@H]1Cc2ccc(NC(=O)c3ccccc3-c3ccc(C(F)(F)F)cc3)cc2C1 | 20% |

What follows are compounds tested on Rattus norvegicus (assay: Inhibition of plasma triglycerides in normolipidemic rats after 6 h of […] mg/kg oral dosing; no significant change).
Assay type: functional, organism-based
Parameters: dose 50 mg/kg

| Compound | NS |
| --- | --- |
| COC(=O)NC1CCc2ccc(NC(=O)c3cccc(C)c3-c3ccc(C(F)(F)F)cc3)cc2CC1 (stereo not given) | no significant change |

Each compound was assayed on Rattus norvegicus (assay: Inhibition of total cholesterol in normolipidemic rats after 6 hr of 50 mg/kg oral dosing).
Assay type: functional
How it was run: as §1

| Compound | Reduction |
| --- | --- |
| Cc1cccc(C(=O)Nc2ccc3c(c2)C[C@@H](NS(C)(=O)=O)C3)c1-c1ccc(C(F)(F)F)cc1 | 15% |
| Cc1cccc(C(=O)Nc2ccc3c(c2)CCC(NS(C)(=O)=O)CC3)c1-c1ccc(C(F)(F)F)cc1 (stereo not given) | 41% |
| COC(=O)NC1CCc2ccc(NC(=O)c3cccc(C)c3-c3ccc(C(F)(F)F)cc3)cc2CC1 (stereo not given) | 20% |
| Cc1cccc(C(=O)Nc2ccc3c(c2)C[C@H](NS(C)(=O)=O)C3)c1-c1ccc(C(F)(F)F)cc1 | 42% |
| COC(=O)N[C@H]1Cc2ccc(NC(=O)c3ccccc3-c3ccc(C(F)(F)F)cc3)cc2C1 | 39% |

What follows are compounds tested on Rattus norvegicus (assay: Inhibition of total cholesterol in normolipidemic rats after 24 hr of 50 mg/kg oral dosing).
Assay type: functional
How it was run: as §1

| Compound | Reduction |
| --- | --- |
| Cc1cccc(C(=O)Nc2ccc3c(c2)CCC(NS(C)(=O)=O)CC3)c1-c1ccc(C(F)(F)F)cc1 (stereo not given) | 17% |

Each compound was assayed on Rattus norvegicus (assay: Inhibition of plasma triglycerides in normolipidemic rats after 6 hr of 50 mg/kg oral dosing).
Assay type: functional
How it was run: as §1

| Compound | Reduction |
| --- | --- |
| Cc1cccc(C(=O)Nc2ccc3c(c2)C[C@@H](NS(C)(=O)=O)C3)c1-c1ccc(C(F)(F)F)cc1 | 33% |
| Cc1cccc(C(=O)Nc2ccc3c(c2)CCC(NS(C)(=O)=O)CC3)c1-c1ccc(C(F)(F)F)cc1 (stereo not given) | 53% |
| Cc1cccc(C(=O)Nc2ccc3c(c2)C[C@H](NS(C)(=O)=O)C3)c1-c1ccc(C(F)(F)F)cc1 | 68% |
| COC(=O)N[C@H]1Cc2ccc(NC(=O)c3ccccc3-c3ccc(C(F)(F)F)cc3)cc2C1 | 74% |

The compounds below were run against T1, Microsomal triglyceride transfer protein large subunit (Homo sapiens, UniProt P55157) (assay: In vitro inhibitory activity against MTP using MTP transfer assay).
T1 sequence (P55157 whole entry): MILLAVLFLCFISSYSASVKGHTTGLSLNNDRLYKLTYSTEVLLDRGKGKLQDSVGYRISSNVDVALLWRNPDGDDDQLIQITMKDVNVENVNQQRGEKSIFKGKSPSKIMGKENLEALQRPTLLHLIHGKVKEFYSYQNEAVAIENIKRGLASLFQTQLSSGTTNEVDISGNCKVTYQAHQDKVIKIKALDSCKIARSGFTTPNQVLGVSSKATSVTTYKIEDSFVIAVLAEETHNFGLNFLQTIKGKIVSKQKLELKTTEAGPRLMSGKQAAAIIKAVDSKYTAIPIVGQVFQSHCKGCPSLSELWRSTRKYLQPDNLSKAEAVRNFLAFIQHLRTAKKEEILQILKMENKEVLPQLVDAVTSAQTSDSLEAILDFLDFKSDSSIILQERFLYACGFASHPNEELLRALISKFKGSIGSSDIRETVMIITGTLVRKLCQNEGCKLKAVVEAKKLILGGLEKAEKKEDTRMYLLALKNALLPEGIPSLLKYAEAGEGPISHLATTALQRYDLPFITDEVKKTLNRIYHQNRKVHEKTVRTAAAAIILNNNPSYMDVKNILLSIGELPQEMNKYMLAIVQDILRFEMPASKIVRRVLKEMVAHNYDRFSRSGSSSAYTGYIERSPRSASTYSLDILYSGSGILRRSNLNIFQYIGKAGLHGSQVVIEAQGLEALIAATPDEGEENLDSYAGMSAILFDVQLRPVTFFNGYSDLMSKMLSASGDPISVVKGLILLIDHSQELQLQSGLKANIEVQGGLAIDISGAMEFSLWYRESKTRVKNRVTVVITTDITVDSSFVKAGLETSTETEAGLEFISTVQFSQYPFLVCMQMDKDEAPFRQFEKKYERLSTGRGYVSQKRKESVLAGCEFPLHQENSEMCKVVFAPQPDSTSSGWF

| Compound | IC50 |
| --- | --- |
| Cc1cccc(C(=O)Nc2ccc3c(c2)C[C@@H](NS(C)(=O)=O)C3)c1-c1ccc(C(F)(F)F)cc1 | 204 nM |
| Cc1cccc(C(=O)Nc2ccc3c(c2)CCC(NS(C)(=O)=O)CC3)c1-c1ccc(C(F)(F)F)cc1 (stereo not given) | 80 nM |
| COC(=O)N[C@H]1Cc2ccc(NC(=O)c3ccccc3-c3ccc(C(F)(F)F)cc3)cc2C1 | 68 nM |

Further compounds by falling IC50, results first:

| IC50 | Compound |
| --- | --- |
| 34 nM | Cc1cccc(C(=O)Nc2ccc3c(c2)C[C@H](NS(C)(=O)=O)C3)c1-c1ccc(C(F)(F)F)cc1 |
| 20 nM | COC(=O)NC1CCc2ccc(NC(=O)c3cccc(C)c3-c3ccc(C(F)(F)F)cc3)cc2CC1 (stereo not given) |

The compounds below were run on Rattus norvegicus (assay: Inhibition of plasma triglycerides in normolipidemic rats after 24 h of 50 mg/kg oral dosing; no significant change).
Assay type: functional, organism-based
Parameters: dose 50 mg/kg
How it was run: as §1

| Compound | NS |
| --- | --- |
| Cc1cccc(C(=O)Nc2ccc3c(c2)C[C@@H](NS(C)(=O)=O)C3)c1-c1ccc(C(F)(F)F)cc1 | no significant change |
| Cc1cccc(C(=O)Nc2ccc3c(c2)CCC(NS(C)(=O)=O)CC3)c1-c1ccc(C(F)(F)F)cc1 (stereo not given) | no significant change |
| COC(=O)NC1CCc2ccc(NC(=O)c3cccc(C)c3-c3ccc(C(F)(F)F)cc3)cc2CC1 (stereo not given) | no significant change |
| Cc1cccc(C(=O)Nc2ccc3c(c2)C[C@H](NS(C)(=O)=O)C3)c1-c1ccc(C(F)(F)F)cc1 | no significant change |
| COC(=O)N[C@H]1Cc2ccc(NC(=O)c3ccccc3-c3ccc(C(F)(F)F)cc3)cc2C1 | no significant change |

What follows are compounds tested on Rattus norvegicus (assay: Inhibition of plasma triglycerides in normolipidemic rats after 2 hr of 50 mg/kg oral dosing).
Assay type: functional
How it was run: as §1

| Compound | Reduction |
| --- | --- |
| Cc1cccc(C(=O)Nc2ccc3c(c2)C[C@@H](NS(C)(=O)=O)C3)c1-c1ccc(C(F)(F)F)cc1 | 33% |
| Cc1cccc(C(=O)Nc2ccc3c(c2)CCC(NS(C)(=O)=O)CC3)c1-c1ccc(C(F)(F)F)cc1 (stereo not given) | 81% |
| COC(=O)NC1CCc2ccc(NC(=O)c3cccc(C)c3-c3ccc(C(F)(F)F)cc3)cc2CC1 (stereo not given) | 39% |
| Cc1cccc(C(=O)Nc2ccc3c(c2)C[C@H](NS(C)(=O)=O)C3)c1-c1ccc(C(F)(F)F)cc1 | 74% |
| COC(=O)N[C@H]1Cc2ccc(NC(=O)c3ccccc3-c3ccc(C(F)(F)F)cc3)cc2C1 | 69% |

What follows are compounds tested on Rattus norvegicus (assay: Inhibition of total cholesterol in normolipidemic rats after 24 hr of 50 mg/kg oral dosing; no significant change).
Assay type: functional, organism-based
Parameters: dose 50 mg/kg
How it was run: as §1

| Compound | NS |
| --- | --- |
| Cc1cccc(C(=O)Nc2ccc3c(c2)C[C@@H](NS(C)(=O)=O)C3)c1-c1ccc(C(F)(F)F)cc1 | no significant change |
| COC(=O)NC1CCc2ccc(NC(=O)c3cccc(C)c3-c3ccc(C(F)(F)F)cc3)cc2CC1 (stereo not given) | no significant change |
| Cc1cccc(C(=O)Nc2ccc3c(c2)C[C@H](NS(C)(=O)=O)C3)c1-c1ccc(C(F)(F)F)cc1 | no significant change |
| COC(=O)N[C@H]1Cc2ccc(NC(=O)c3ccccc3-c3ccc(C(F)(F)F)cc3)cc2C1 | no significant change |
